Measurements: PMC5367579 (International Journal of Nanomedicine, 2017)
Ends that are not written are not given here.

Tests used:
[1] = cited from earlier work
INS-1 cells [2] = test: Insulin receptor beta subunit expression in INS-1 cells; format: cell-based; details: 10 nM SCD/peptides or 210 nM SeNPs/SC, 48 h, Western blot IR-β
db/db mice [3] = test: Acute blood glucose lowering after single intraperitoneal dose in db/db mice; format: in vivo; details: 20 nmol/kg single intraperitoneal dose
Outline: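 Male 10-week-old db/db mice (type 2 diabetic), six groups of eight, with blood glucose measured before treatment. A single intraperitoneal dose of 20 nmol/kg (dosed by peptide content) was given, diluted in sterile normal saline. Blood glucose was read at 0.5 h, then hourly from 1 to 15 h. Controls were saline (same volume), reference peptides at 20 nmol/kg, and peptide-free nanoparticle carrier at 42.1 μg/kg.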

INS-1 cells [4] = test: Glucose uptake of INS-1 cells; format: cell-based; details: 10 nM SCD/peptides or 210 nM SeNPs/SC, KRBH buffer with 16.7 mM glucose, 20 min
db/db mice [5] = test: Chronic 12-week daily administration in db/db mice; format: in vivo; details: daily i.p. 12 weeks, 20 nmol/kg (SC 42.1 μg/kg), mean ± SEM, n=8

| Substance | half-life of wild PACAP ([1]; abstract, comparator for SCD half-life, ref not given) | half-life ([1]; in vivo) | insulin receptor expression level vs PBS group (INS-1 cells [2]) | hypoglycemic effect (db/db mice [3]) | glucose uptake (INS-1 cells [4]) | CHOL (db/db mice [5]) | Free fatty acid (db/db mice [5]) | HDL-C (db/db mice [5]) | LDL-C (db/db mice [5]) | TG (db/db mice [5]) | Water consumption (db/db mice [5]) | Whole white fat (db/db mice [5]) |
| --- | --- | --- | --- | --- | --- | --- | --- | --- | --- | --- | --- | --- |
| pituitary adenylate cyclase activating peptide [PACAP] | ~ 5 min |  |  |  |  |  |  |  |  |  |  |  |
| HSDAVFTDNYTRLRKQVAAKKYLQSIKNKRY-NH2 (C-terminus assumed) [BAY55-9837] |  | ~ 5 min | 1.25 fold | momentary hypoglycemic effect within 30 min | 1.44 mM | 2.55 ± 0.25 mmol/L | 1.30±0.19 mEq/L | 1.46 ± 0.20 mmol/L | 0.63 ± 0.12 mmol/L | 1.93 ± 0.14 mmol/L | 27.2 ± 1.90 g/day | 15.3 ± 1.28 g |
